Screening data from PubChem BioAssay.
Many of the other results were omitted from the sample, so hits are more common in it than they were.
E-sel inducer: induces E-selectin expression in human endothelial cells; HUVEC E-selectin immunofluorescence imaging; normalized: neutral wells 0, TNF-alpha wells 100; P16581; hit rate 0.37% among 260,000; activation, % at 7.58 µM;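 active = mean E-selectin-positive cell signal at least 10% of the positive control, reached in at least 60% of replicates, without over 20% cell loss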
Target sequence (P16581 whole entry, looked up): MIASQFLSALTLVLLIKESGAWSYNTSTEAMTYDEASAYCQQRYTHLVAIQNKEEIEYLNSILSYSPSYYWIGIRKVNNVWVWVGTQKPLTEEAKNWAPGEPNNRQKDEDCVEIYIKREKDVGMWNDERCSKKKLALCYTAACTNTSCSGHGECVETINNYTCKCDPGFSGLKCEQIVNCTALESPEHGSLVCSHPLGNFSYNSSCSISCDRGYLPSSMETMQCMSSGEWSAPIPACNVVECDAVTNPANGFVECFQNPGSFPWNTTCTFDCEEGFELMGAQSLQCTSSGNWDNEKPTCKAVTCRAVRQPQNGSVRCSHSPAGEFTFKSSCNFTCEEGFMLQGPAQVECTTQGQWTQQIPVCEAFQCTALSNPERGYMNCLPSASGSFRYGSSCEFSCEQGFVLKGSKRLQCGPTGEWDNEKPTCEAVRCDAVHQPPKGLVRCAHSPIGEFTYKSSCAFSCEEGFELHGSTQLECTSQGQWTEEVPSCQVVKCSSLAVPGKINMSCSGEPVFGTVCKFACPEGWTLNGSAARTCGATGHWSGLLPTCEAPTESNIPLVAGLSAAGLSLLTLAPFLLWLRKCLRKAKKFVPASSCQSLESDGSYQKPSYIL
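Read-out: % PE-positive cells | Test system: HUVEC | Doses: One compound dose added by pin transfer | Buffer or medium: EGM-2 over gelatin coat | Signal: Immunofluorescence imaging | Benchmarks: TNF-alpha, DMSO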
Xi reactivation: X-chromosome reactivation activator; XiGFP mouse fibroblasts, % GFP-positive cells imaging, 3 d; cells co-treated with 5-aza-dC sensitizer; scaled so ellipticine positive control = 100%; activation, % at 7.58 µM; hit rate 0.055% among 360,000;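 active = mean normalized replicate activation at least 10% and every replicate at or above 10%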;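 note: 0% = median of on-plate neutral control wells and 100% = ellipticine 6 µM median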
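Schedule: 3 d treatment, 15 min room-temperature fixation; system: 68-5-11 XiGFP fibroblast line; buffer or medium: DMEM plus 5-aza-dC sensitizer; control set: ellipticine 6 µM positive control; compound: one concentration, pinned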
Starred values were filed as active, the others as inactive; . = no result shown.

SMILES	E-sel inducer	Xi reactivation
Nc1c(C(=O)O)ccc2c1C(=O)c1ccccc1C2=O	.	0.1
Cc1noc(C)c1NC(=O)Nc1ccc2c(c1)CC(=O)N([C@H](C)CO)C[C@H](C)[C@H](CN(C)S(C)(=O)=O)O2	-7.2	0.0
CCc1ccc(C(=O)c2cc3ccc(O)cc3oc2=O)cc1	0.0	0.0
COCCNC(=O)[C@@H]1[C@@H](CO)[C@@H]2Cn3c(ccc(-c4ccccc4)c3=O)[C@H]1N2C(=O)NC(C)C	0.2	-0.2
CCc1nc(=O)c(-c2ccccc2)c(C)n1-c1ccccc1	43.3*	0.4
CO[C@@H]1CN(C)C(=O)c2cc(NC(=O)c3cnccn3)ccc2OC[C@H](C)N(C)C[C@H]1C	-0.1	-0.3
COc1ccc(NC(=O)N(C)C[C@H]2Oc3c(NS(=O)(=O)c4cn(C)cn4)cccc3C(=O)N([C@@H](C)CO)C[C@@H]2C)cc1	39.1*	0.6
C[C@H](CO)N1C[C@H](C)[C@@H](CN(C)Cc2ccc3c(c2)OCO3)Oc2c(NS(=O)(=O)c3cn(C)cn3)cccc2C1=O	1.3	-1.1
CCCC#Cc1cnc2c(c1)C(=O)N([C@@H](C)CO)C[C@@H](C)[C@H](CN(C)C(=O)c1ccc(F)cc1)O2	-0.3	-1.5
COc1ccc(COc2ccccc2C(=O)NCc2ccccc2)cc1F	.	23.3*
CO[C@H]1CN(C)C(=O)c2cc(NS(=O)(=O)Cc3ccccc3)ccc2OC[C@@H](C)NC[C@H]1C	0.0	-0.1
O=C(c1c(F)cccc1F)N(Cc1ccccc1)Cc1ccccc1	31.7*	0.0
O=C(C[C@H]1CC[C@H]2[C@@H](COC[C@H](O)CN2C(=O)Cc2ccccc2)O1)NC1CCC1	0.0	0.1
CNC[C@@H]1Oc2c(NC(=O)NC(C)C)cccc2C(=O)N(C)C[C@H]1C	.	0.2
NC(=S)NNC(=O)C12CC3CC(CC(C3)C1)C2	54.9*	0.0
C[C@@H]1CCCCO[C@H](CN(C)Cc2ccccc2)[C@@H](C)CN([C@@H](C)CO)C(=O)c2cc(NC(=O)CCC(F)(F)F)ccc2O1	-0.1	0.4
c1csc(C2Nc3ccccc3-c3nc4ccccc4n32)c1 (stereo not drawn)	-0.2	0.0
C[C@@H]1CN([C@H](C)CO)C(=O)Cc2cc(NC(=O)CCC(F)(F)F)ccc2O[C@@H]1CN(C)S(C)(=O)=O	38.8*	0.0
C[C@H](CO)N1C[C@H](C)[C@@H](CN(C)S(=O)(=O)c2ccc(Cl)cc2)Oc2c(NC(=O)C3CCCCC3)cccc2C1=O	-9.2	0.2
CC(C)(C)c1[nH]nc2c1C(c1ccco1)C(C#N)=C(N)O2 (stereo not drawn)	.	0.1
C[C@@H]1CN([C@H](C)CO)C(=O)Cc2cc(NC(=O)Nc3ccc(F)cc3)ccc2O[C@@H]1CN(C)C	.	-1.1
O=C1NC(=O)c2cc([N+](=O)[O-])cc3cccc1c23	.	0.0
COc1ccc(-c2cnc3c(c2)C(=O)N([C@@H](C)CO)C[C@@H](C)[C@@H](CN(C)C(=O)C2CCC2)O3)cc1	-0.2	-0.2
CCCNC(=O)N1C[C@H]2[C@@H](c3ccccc31)[C@@H](CO)N2C(=O)CN1CCOCC1	0.3	0.3
CO[C@H](CN(C)C(=O)C1CCOCC1)[C@@H](C)CN(C(=O)Nc1ccc(F)cc1)[C@@H](C)CO	-0.1	-0.1
SMILES	E-sel inducer	Xi reactivation
Cc1cc2cc(CNC(=O)Nc3cccc(Cl)c3)ccc2n1C	32.9*	0.2
CO[C@H]1CN(C)C(=O)c2ccc(NC(=O)Nc3c(C)noc3C)cc2OC[C@H](C)N(C)C[C@@H]1C	0.0	-0.1
CCCCNc1c([N+](=O)[O-])c(=O)n(C)c2ccccc12	47.6*	0.2
CCOC(=O)C1=C(O)/C(=C/c2ccc(OCC(=O)O)c(OC)c2)SC1=Nc1ccc(OCC)cc1	.	0.0
COc1ccc2c(n1)Sc1nc3ccccc3nc1N2	-0.1	68.3*
CC(C)NC(=O)Nc1ccc2c(c1)C(=O)N([C@@H](C)CO)C[C@@H](C)[C@@H](CN(C)Cc1ccc(C(F)(F)F)cc1)O2	59.3*	-0.1
O=C1/C(=C\c2c(NCCOCCO)nc3ccccn3c2=O)SC(=S)N1Cc1ccco1	72.7*	1.0
CN1C(=O)c2cc(NC(=O)c3cscn3)ccc2OC[C@H]2O[C@H](CC(=O)N3CCCCC3)CC[C@H]21	-0.1	0.7
CCCNC(=O)N1CC2(C1)CN(C(=O)CC)[C@H](CO)c1c2c2ccc(OC)cc2n1C	0.3	0.4
C=CCNC(=S)NC(=O)c1oc2ccccc2c1C	48.8*	0.0
O=C(Nc1ccc2c(c1)[C@H]1C[C@H](CC(=O)N3CCOCC3)O[C@@H](CO)[C@H]1O2)NC1CCCC1	-0.1	0.1
O=C(COc1ccc(Cl)cc1)Nc1nnc(S(=O)(=O)N2CCCCCC2)s1	115.2*	0.0
O=C(C[C@H]1C=C[C@H](NS(=O)(=O)c2ccc(F)cc2)[C@@H](CO)O1)NC1CCCCC1	0.1	0.0
C[C@H](CO)N1C[C@H](C)[C@@H](CN(C)S(C)(=O)=O)Oc2ccc(NS(=O)(=O)c3cccs3)cc2C1=O	428.5*	0.0
COc1ccccc1-c1ccc2c(c1)[C@H]1[C@H](CCN1S(=O)(=O)c1cn(C)cn1)[C@@H](CO)N2	-0.7	0.0
COc1ccccc1CNC(=O)C[C@@H]1CC[C@@H]2[C@H](COc3ccc(NS(=O)(=O)c4ccc(C)cc4)cc3C(=O)N2C)O1	0.0	0.2
CC(C)(C)[S@](=O)N1Cc2cc(C(=O)N[C@H]3CCN(Cc4ccccc4)C3)nc(-c3cccc(-c4ccncc4)c3)c2[C@@H]1CCO	62.5*	0.0
C[C@H]1CN([C@@H](C)CO)C(=O)c2cc(NC(=O)Nc3ccc4c(c3)OCO4)ccc2O[C@H]1CN(C)C	-8.2	-1.2
CN(C1CCCC1)C1CCN(C(=O)CNC(=O)/C=C/c2cccc(C(F)(F)F)c2)CC1	38.7*	0.0
COc1ccc(N2CCN(C(=O)c3cc(=O)[nH]c4ccccc34)CC2)cc1	.	0.2
O=C(N[C@@H]1C=C[C@@H](CC(=O)N2CCC(Cc3ccccc3)CC2)O[C@@H]1CO)c1cnccn1	-0.1	0.2
COc1ccc(CN(C)C[C@H]2OCCCC[C@H](C)Oc3ccc(NC(=O)CCCN(C)C)cc3C(=O)N([C@H](C)CO)C[C@H]2C)cc1	0.0	0.4
COc1ccc(CNC(=O)c2cc3c(c(-c4cccc(-c5ccc(C#N)cc5)c4)n2)[C@H](CCO)N([S@@](=O)C(C)(C)C)C3)cc1	5.4	-0.1
CO[C@@H]1CN(C)C(=O)c2ccc(NC(C)=O)cc2OC[C@H](C)N(C(=O)CC2CC2)C[C@H]1C	-0.3	-0.3
CCC(Oc1cccc(C)c1)C(=O)Nc1ccccc1C(=O)N1CCOCC1 (stereo not drawn)	-0.1	-0.1
CCC(=O)N1CC(=O)N2[C@H](C1)[C@H](c1ccc(C#Cc3cccc(OC)c3)cc1)[C@@H]2CO	-0.1	0.1
C[C@H](CO)N1C[C@H](C)[C@H](CN(C)Cc2ccccc2)Oc2c(NC(=O)C3CC3)cccc2C1=O	-20.0	-0.1
CN1/C(=C\C=C2/C(=O)Oc3ccccc3C2=O)C(C)(C)c2ccccc21	4.8	2.0
C[C@H](CO)N1C[C@H](C)[C@@H](CN(C)C(=O)Nc2ccc3c(c2)OCO3)Oc2ccc(NC(=O)c3ccncc3)cc2C1=O	.	0.1
